From ChEMBL document CHEMBL3091279, “Discovery and SAR studies of methionine-proline anilides as dengue virus NS2B-NS3 protease inhibitors” (Bioorg Med Chem Lett, 2013)
pKi: −log10 of the molar value. Counter-ions that a name gives are not always drawn. Activity calls are given as the source filed them. The rule behind the calls is not given here. Non-standard residues stand in square brackets, D forms with d. Residues, ends and D or L forms follow the SMILES beside them. *: point of attachment. Pbf = Cc1c(C)c(S(=O)(=O)*)c(C)c2c1OC(C)(C)C2; Met(O2) = CS(=O)(=O)CC[C@H](N)C(=O)O; Met(O) = CS(=O)CC[C@H](N)C(=O)O; pNA = O=[N+]([O-])c1ccc(N*)cc1; Boc = CC(C)(C)OC(=O)*; NHBn = c1ccc(CN*)cc1; Tfa = O=C(C(F)(F)F)*; NHPh = c1ccc(N*)cc1

Tested on: dengue virus type 2
Assay: Inhibition of Dengue virus serotype 2 NS2B-NS3 protease using benzoyl-Nle-Lys-Arg-Arg-AMC as substrate assessed as remaining activity at 15 uM incubated for 3 mins followed by substrate addition by fluorescence spectrophotometric analysis relative to control
How it was run: (§1)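 DENV2 NS2B-NS3 protease expressed from a plasmid. Enzyme preincubated with inhibitor 3 min, then Bz-Nle-Lys-Arg-Arg-AMC (33 or 66 µM) added. Remaining activity read by fluorescence, ex 356/em 438 nm. Triplicate averages. Ki from Dixon plot (1/v vs inhibitor) at the two substrate levels.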

Compound	Activity [%]
CSCC[C@H](N)C(=O)N1CCC[C@H]1C(=O)Nc1ccc([N+](=O)[O-])cc1	31
CSCC[C@H](NC(=O)OC(C)(C)C)C(=O)N1CCC[C@H]1C(=O)Nc1ccc([N+](=O)[O-])cc1 (Boc-Met-Pro-pNA)	45
CSCC[C@H](N)C(=O)N1CCC[C@H]1C(=O)NCc1ccccc1 (H-Met-Pro-NHBn)	58
CSCC[C@H](NC(=O)C(F)(F)F)C(=O)N1CCC[C@H]1C(=O)Nc1ccc([N+](=O)[O-])cc1 (Tfa-Met-Pro-pNA)	54

Tested on: dengue virus type 2
Assay: Inhibition of Dengue virus serotype 2 NS2B-NS3 protease using benzoyl-Nle-Lys-Arg-Arg-AMC as substrate assessed as fluorescence changes after 0.2 to 1 min by fluorescence spectrophotometric analysis
How it was run: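 Fluorescence interference check. Fluorescence change over time followed in three parallel runs at 37 °C in pH 9.0 Tris buffer: NS2B-NS3 with inhibitor, NS2B-NS3 with Bz-Nle-Lys-Arg-Arg-AMC, and NS2B-NS3 with substrate plus inhibitor. Read at ex 356/em 438 nm.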

Compound	inhibition
CSCC[C@H](NC(=O)OC(C)(C)C)C(=O)N1CCC[C@H]1C(=O)Nc1ccc([N+](=O)[O-])cc1 (Boc-Met-Pro-pNA)	Active

Tested on: dengue virus type 2
Assay: Inhibition of Dengue virus serotype 2 NS2B-NS3 protease using benzoyl-Nle-Lys-Arg-Arg-AMC as substrate assessed as remaining activity at 20 uM incubated for 3 mins followed by substrate addition by fluorescence spectrophotometric analysis relative to control
How it was run: as §1

Compound	Activity [%]
COc1ccc(CN[C@@H](CCSC)C(=O)N2CCC[C@H]2C(=O)Nc2ccc([N+](=O)[O-])cc2)cc1	90
CSCC[C@H](N)C(=O)N1CCC[C@@H]1C(=O)Nc1ccc([N+](=O)[O-])cc1	71
CSCC[C@H](N)C(=O)N1CCC[C@H]1C(=O)Nc1cccc([N+](=O)[O-])c1	37
CSCC[C@H](N)C(=O)N1CCC[C@H]1C(=O)Nc1ccccc1[N+](=O)[O-]	96
CSCC[C@H](NCc1ccc([N+](=O)[O-])cc1)C(=O)N1CCC[C@H]1C(=O)Nc1ccc([N+](=O)[O-])cc1	38
Cc1c(C)c(S(=O)(=O)NC(=N)NCCC[C@H](NC(=O)OC(C)(C)C)C(=O)N2CCC[C@H]2C(=O)Nc2ccc([N+](=O)[O-])cc2)c(C)c2c1OC(C)(C)C2 (Boc-Arg(Pbf)-Pro-pNA)	90
Cc1c(C)c(S(=O)(=O)NC(=N)NCCC[C@H](N)C(=O)N2CCC[C@H]2C(=O)Nc2ccc([N+](=O)[O-])cc2)c(C)c2c1OC(C)(C)C2 (H-Arg(Pbf)-Pro-pNA)	106
N=C(N)NCCC[C@H](N)C(=O)N1CCC[C@H]1C(=O)Nc1ccc([N+](=O)[O-])cc1 (H-Arg-Pro-pNA)	93
CS(=O)(=O)CC[C@H](N)C(=O)N1CCC[C@H]1C(=O)Nc1ccc([N+](=O)[O-])cc1 (H-[Met(O2)]-Pro-pNA)	103
C[S+]([O-])CC[C@H](N)C(=O)N1CCC[C@H]1C(=O)Nc1ccc([N+](=O)[O-])cc1 (stereo partly specified) (H-[Met(O)]-Pro-pNA)	99

Tested on: not listed separately
Assay: Competitive inhibition of Dengue virus serotype 2 NS2B-NS3 protease using benzoyl-Nle-Lys-Arg-Arg-AMC as substrate by Dixon plot analysis
Set-up: species or system dengue virus type 2
How it was run: as §1

Compound	pKi
CSCC[C@H](N)C(=O)N1CCC[C@H]1C(=O)Nc1ccc([N+](=O)[O-])cc1	5.31
CSCC[C@H](NC(=O)OC(C)(C)C)C(=O)N1CCC[C@H]1C(=O)Nc1ccc([N+](=O)[O-])cc1 (Boc-Met-Pro-pNA)	4.98

Tested on: dengue virus type 2
Assay: Inhibition of Dengue virus serotype 2 NS2B-NS3 protease using benzoyl-Nle-Lys-Arg-Arg-AMC as substrate assessed as remaining activity at 200 uM incubated for 3 mins followed by substrate addition by fluorescence spectrophotometric analysis relative to control
How it was run: as §1

Compound	Activity [%]
CSCC[C@H](N)C(=O)N1CCC[C@H]1C(=O)NCc1ccc([N+](=O)[O-])cc1	36
CC(C)(C)OC(=O)N[C@@H](Cc1ccccc1)C(=O)N1CCC[C@H]1C(=O)Nc1ccc([N+](=O)[O-])cc1 (Boc-Phe-Pro-pNA)	25
CSCC[C@H](N)C(=O)N1CCC[C@H]1C(=O)Nc1ccccc1 (H-Met-Pro-NHPh)	60
N[C@@H](Cc1ccccc1)C(=O)N1CCC[C@H]1C(=O)Nc1ccc([N+](=O)[O-])cc1 (H-Phe-Pro-pNA)	31
